# Laboratory results as given in ChEMBL document CHEMBL3864172, “New Peptidomimetic Boronates for Selective Inhibition of the Chymotrypsin-like Activity of the 26S Proteasome” (ACS Med Chem Lett, 2016).
# Activity calls are given as the source filed them. The calls are words filed in the database; no cut-off is given here.
# Tests used:
# [1] = Inhibition of chymotrypsin like activity of rabbit 20S proteasome using Suc-Leu-Leu-Val-Tyr-AMC as substrate preincubated for 15 mins followed by substrate addition measured after 2 hrs by fluorescence-based assay; set-up: species or system Oryctolagus cuniculus
# [2] = Inhibition of trypsin like activity of rabbit 20S proteasome using Bz-Val-Gly-Arg-AMC as substrate preincubated for 15 mins followed by substrate addition measured after 2 hrs by fluorescence-based assay; set-up: species or system Oryctolagus cuniculus
# [3] = Inhibition of caspase like activity of rabbit 20S proteasome using Ac-nLPnLD-AMC as substrate preincubated for 15 mins followed by substrate addition measured after 2 hrs by fluorescence-based assay; set-up: species or system Oryctolagus cuniculus
# [4] = biological target: T1, Proteasome subunit beta type-8 (Mus musculus, UniProt P28063); assay: Inhibition of chymotrypsin like activity of mouse spleen 20S proteasome beta5i subunit using Suc-Leu-Leu-Val-Tyr-AMC as substrate preincubated for 15 mins followed by substrate addition measured after 2 hrs by fluorescence-based assay
# T1 sequence (P28063 whole entry): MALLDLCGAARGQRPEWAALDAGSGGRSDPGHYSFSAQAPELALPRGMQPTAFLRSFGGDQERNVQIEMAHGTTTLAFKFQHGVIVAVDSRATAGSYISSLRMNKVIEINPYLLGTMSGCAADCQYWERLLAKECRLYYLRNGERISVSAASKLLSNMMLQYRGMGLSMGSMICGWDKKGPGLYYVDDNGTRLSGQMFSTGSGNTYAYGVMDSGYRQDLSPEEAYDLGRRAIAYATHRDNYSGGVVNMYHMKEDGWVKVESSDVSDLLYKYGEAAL
# [5] = Inhibition of bovine alpha chymotrypsin using Ala-Ala-Phe-7-AMC as substrate measured for 10 mins by spectrophotometric analysis; set-up: species or system Bos taurus
# How it was run: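 Enzyme was bovine α-chymotrypsin. Compounds were tested up to a top concentration of 25000 nM. Ki values are the mean of three separate experiments, with variation between experiments below ±10%.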
# [6] = (§1) Cytotoxicity against human WE68 cells harboring wild type p53 assessed as reduction in cell viability after 48 hrs by 7AAD-staining based FACS analysis; type: functional; conditions: WE68, 48 h, read-out: LD50 (the source's name)
# How it was run: (§2)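 Cells were exposed for 48 h to compound titrations from 0 to 5000 nM. Cell death was read out by 7AAD staining, and the LD50 was taken from dose-response curves. n=3.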
# [7] = (§3) Cytotoxicity against human RD-ES cells harboring p53 mutant assessed as reduction in cell viability after 48 hrs by 7AAD-staining based FACS analysis; type: functional; conditions: read-out: LD50 (the source's name); how it was run: as §2
# [8] = (§4) Cytotoxicity against human KGN cells harboring wild type p53 assessed as reduction in cell viability after 48 hrs by 7AAD-staining based FACS analysis; type: functional; conditions: read-out: LD50 (the source's name); how it was run: as §2
# [9] = (§5) Cytotoxicity against p53 deficient human SKOV3 cells assessed as reduction in cell viability after 48 hrs by 7AAD-staining based FACS analysis; type: functional; conditions: SK-OV-3, 48 h, read-out: LD50 (the source's name); how it was run: as §2
# [10] = (§6) Cytotoxicity against human MCF7 cells harboring wild type p53 assessed as reduction in cell viability after 48 hrs by 7AAD-staining based FACS analysis; type: functional; conditions: MCF7, 48 h, read-out: LD50 (the source's name); how it was run: as §2
# [11] = (§7) Cytotoxicity against human MDA-MB-468 cells harboring mutant p53 assessed as reduction in cell viability after 48 hrs by 7AAD-staining based FACS analysis; type: functional; conditions: MDA-MB-468, 48 h, read-out: LD50 (the source's name); how it was run: as §2
# [12] = (§8) Cytotoxicity against human NCI-H929 cells harboring wild type p53 assessed as reduction in cell viability after 48 hrs by 7AAD-staining based FACS analysis; type: functional; conditions: NCI-H929, 48 h, read-out: LD50 (the source's name); how it was run: as §2
# [13] = (§9) Cytotoxicity against human U266 cells harboring mutant p53 assessed as reduction in cell viability after 48 hrs by 7AAD-staining based FACS analysis; type: functional; conditions: U-266, 48 h, read-out: LD50 (the source's name); how it was run: as §2
# [14] = Cytotoxicity against human MCF10A cells harboring wild type p53 assessed as reduction in cell viability after 48 hrs by 7AAD-staining based FACS analysis; type: toxicity, MCF-10A; conditions: for CC50 at 48 h: MCF10A cells harboring wild type p53, read-out: LD50; for Activity: mcf-10a, 48 h; how it was run: as §2
# [15] = Cytotoxicity against human IMR90 cells harboring wild type p53 assessed as reduction in cell viability after 48 hrs by 7AAD-staining based FACS analysis; type: toxicity, IMR-90; conditions: for CC50 at 48 h: IMR90 cells harboring wild type p53, read-out: LD50; for Activity: imr-90, 48 h; how it was run: as §2
# [16] = Cytotoxicity against HNDF cells harboring wild type p53 assessed as reduction in cell viability after 48 hrs by 7AAD-staining based FACS analysis; type: toxicity; conditions: human; for CC50 at 48 h: HNDF cells harboring wild type p53, read-out: LD50; for Activity: hndf, 48 h; how it was run: as §2
# [17] = Cytotoxicity against human LCL cells harboring wild type p53 assessed as reduction in cell viability after 48 hrs by 7AAD-staining based FACS analysis; type: toxicity; conditions: for CC50 at 48 h: LCL cells harboring wild type p53, read-out: LD50; for Activity: lcl, 48 h; how it was run: as §2
# [18] = test system: MDA-MB-468; assay: Inhibition of 26S proteasome in human MDA-MB-468 cells assessed as accumulation of high molecular weight polyubiquitin-conjugated proteins at 35 nM after 4 hrs by Western blot analysis; type: cell-based
# [19] = test system: MCF7; assay: Inhibition of 26S proteasome in human MCF7 cells assessed as accumulation of high molecular weight polyubiquitin-conjugated proteins at 35 nM after 4 hrs by Western blot analysis; type: cell-based
# [20] = Inhibition of chymotrypsin like activity of rabbit 20S proteasome using Suc-LLVY-AMC as substrate preincubated for 15 mins followed by substrate addition measured after 2 hrs by microplate-fluorometric analysis; set-up: species or system Oryctolagus cuniculus
# [21] = species: Oryctolagus cuniculus; assay: Selectivity ratio of IC50 for caspase like activity of rabbit 20S proteasome to IC50 for chymotrypsin like activity of rabbit 20S proteasome
# [22] = test system: WE68; assay: as §1; type: functional; how it was run: as §2
# [23] = test system: RD-ES; assay: as §3; type: functional; how it was run: as §2
# [24] = test system: KGN; assay: as §4; type: functional; how it was run: as §2
# [25] = test system: SK-OV-3; assay: as §5; type: functional; how it was run: as §2
# [26] = test system: MCF7; assay: as §6; type: functional; how it was run: as §2
# [27] = test system: MDA-MB-468; assay: as §7; type: functional; how it was run: as §2
# [28] = test system: NCI-H929; assay: as §8; type: functional; how it was run: as §2
# [29] = test system: U-266; assay: as §9; type: functional; how it was run: as §2
# [30] = test system: U-266; assay: Selectivity ratio of LD50 for human U266 cells to LD50 for human NCI-H929 cells; type: functional
# [31] = Selectivity ratio of LD50 for human SKOV3 cells to LD50 for human KGN cells; type: functional
Structure (SMILES),IC50 [1] [nM],IC50 [2] [nM],IC50 [3] [nM],IC50 [4] [nM],Ki [5] [nM],CC50 [6] [nM],CC50 [7] [nM],CC50 [8] [nM],CC50 [9] [nM],CC50 [10] [nM],CC50 [11] [nM],CC50 [12] [nM],CC50 [13] [nM],CC50 at 48 h [14] [nM],CC50 at 48 h [15] [nM],CC50 at 48 h [16] [nM],CC50 at 48 h [17] [nM],polyubiquitin accumulation (active/inactive) [18],Polyubiquitin-conjugate accumulation [19],Ratio IC50 [21],further results
CC(C)C[C@H](NC(=O)[C@H](Cc1ccccc1)NC(=O)c1cnccn1)B(O)O [BORTEZOMIB],34.6,> 25000,108,16.8,1820,100,40,180,1600,9800,37,6.6,18,1500,130,480,20,Active,Active,,
C#CCOc1ccc(C[C@@H](C=O)NC(=O)[C@@H](NC(=O)[C@H](CCCCN=[N+]=[N-])NC(=O)OCc2ccccc2)[C@H](C)CC)cc1,,,,,,,,,,,,,,,,,,,,,IC50 [20]: 21 nM
C=CCOc1ccc(CCC(=O)c2ccc(C(=O)N[C@@H](Cc3ccc(OCC=C)cc3)C(=O)N[C@@H](Cc3ccccc3)B3O[C@@H]4C[C@@H]5C[C@@H](C5(C)C)[C@]4(C)O3)[nH]2)cc1,104,> 25000,3340,113,1310,,,,,,,,,,,,,,,32.1,
C=CCOc1ccc(CCC(=O)c2ccc(C(=O)N[C@@H](Cc3ccc(OCC=C)cc3)C(=O)N[C@@H](CC(C)C)B3O[C@@H]4C[C@@H]5C[C@@H](C5(C)C)[C@]4(C)O3)[nH]2)cc1,20.9,> 25000,4180,483,> 25000,65,65,180,1500,3000,50,9,29,9000,150,1080,90,Active,Active,200,Activity [22]: Dose-dependent effect; Activity [23]: Dose-dependent effect; Activity [24]: Dose-dependent effect; Activity [25]: Dose-dependent effect; Activity [26]: Dose-dependent effect; Activity [27]: Dose-dependent effect; Activity [28]: Dose-dependent effect; Activity [29]: Dose-dependent effect; Activity [14]: Dose-dependent effect; Activity [15]: Dose-dependent effect; Activity [16]: Dose-dependent effect; Activity [17]: Dose-dependent effect; Selectivity ratio [30]: 2; Selectivity ratio [31]: 5
CC[C@H](C)[C@H](NC(=O)[C@H](CCCCN=[N+]=[N-])NC(=O)OCc1ccccc1)C(=O)N[C@@H](Cc1ccccc1)B1O[C@@H]2C[C@@H]3C[C@@H](C3(C)C)[C@]2(C)O1,21,> 25000,2450,13.8,7130,14,33,48,46,79,24,12,14,1250,8,60,,,,117,Activity [22]: Dose-dependent effect; Activity [23]: Dose-dependent effect; Activity [24]: Dose-dependent effect; Activity [25]: Dose-dependent effect; Activity [26]: Dose-dependent effect; Activity [27]: Dose-dependent effect; Activity [28]: Dose-dependent effect; Activity [29]: Dose-dependent effect; Activity [14]: Dose-dependent effect; Activity [15]: Dose-dependent effect; Activity [16]: Dose-dependent effect; Activity [17]: Dose-dependent effect
CC[C@H](C)[C@H](NC(=O)[C@H](CCCCN=[N+]=[N-])NC(=O)OCc1ccccc1)C(=O)N[C@@H](CC(C)C)B1O[C@@H]2C[C@@H]3C[C@@H](C3(C)C)[C@]2(C)O1,14.1,> 25000,1600,118,> 25000,35,35,65,370,1500,30,6.4,15,5000,200,500,30,Active,Active,113,Activity [22]: Dose-dependent effect; Activity [23]: Dose-dependent effect; Activity [24]: Dose-dependent effect; Activity [25]: Dose-dependent effect; Activity [26]: Dose-dependent effect; Activity [27]: Dose-dependent effect; Activity [28]: Dose-dependent effect; Activity [29]: Dose-dependent effect; Activity [14]: Dose-dependent effect; Activity [15]: Dose-dependent effect; Activity [16]: Dose-dependent effect; Activity [17]: Dose-dependent effect; Selectivity ratio [30]: 2; Selectivity ratio [31]: 5
